PfGluPho inh – PfG6PD (Plasmodium falciparum) enzyme inhibition; actives 0.78% (n = 350,000); AID 504690; PfGluPho enzyme, NADPH resazurin-diaphorase fluorescence; inhibition, % at 20 µM;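 active = inhibition reaching at least a set limit at 20 µM in the primary screen, cut at about 59% in these data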;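 note: 0% = DMSO wells with substrate and 100% = DMSO wells lacking glucose-6-phosphate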
Diaph inh CS – counter-screen for diaphorase-based assays: diaphorase inhibitors and chemical oxidizers; diaphorase resazurin-to-resorufin fluorescence, NADH, 16 min; bacterial (C. kluyveri) enzyme, not human; inhibition, % at 20 µM; actives 0.69% (n = 190,000);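 active = primary screen inhibition at 20 µM above a set limit, cut at about 50% in these data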;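 note: plate controls were DMSO with full reaction for no effect and wells lacking NADH for full effect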
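material = Clostridium kluyveri diaphorase enzyme | amount = 0.14 U/mL diaphorase, enzyme working solution | schedule = incubation 16 min, room temperature | detection = fluorescence of resorufin formed from resazurin, Ex 544/Em 590 nm | benchmarks = positive control minus NADH, DMSO neutral control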
Diaphorase act – counter-screen for diaphorase-based assays: diaphorase activators and chemical reducers | Diaphorase/resazurin coupled assay, resorufin fluorescence, 16 min; stronger effect = higher value; 1 = vehicle wells, 0 = NADH-free wells | activation factor at 20 µM | actives 0.005% (n = 190,000);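 active = diaphorase activity raised at least twofold by the compound at 20 µM; inactive = activation factor below 2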
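Test system: Clostridium kluyveri diaphorase, purified enzyme; input: enzyme 0.07 U/mL final; buffer or medium: 50 mM HEPES pH 7.4 with 4.542 mM MgCl2, 0.005% Tween 20; also added: 0.114 mM NADH and 0.1 mM resazurin, final amounts; schedule: 16 min enzyme reaction, ambient temperature; technique: fluorescence of resorufin, 544 nm excitation, 590 nm emission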
G6PDH CS – L. mesenteroides G6PDH inhibition counter-screen; actives 0.12% (n = 200,000); inhibition, % at 5 µM; Purified L. mesenteroides G6PDH, diaphorase/resazurin coupled fluorescence, 45 min
Redox H2O2 prof – compounds producing H2O2 with reducing agent – biochemical, NIH compound library profiling, artefact control for MLSCN library redox annotation, primary screen. DTT-dependent redox cycling H2O2, phenol red/HRP absorbance; 100% = 100 µM peroxide control, 0% = buffer. activation, % at 10 µM. actives 0.03% (n = 200,000). AID 878;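 active = activation of at least 50% relative to the plate's high and low controls in the primary single-dose screen; inactive = activation below 50%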;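 note: compound incubated with DTT at 0.8 mM final as the reducing agent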
Lmaj promast – reduces viability of Leishmania major promastigotes | resazurin fluorescence viability | inhibition, % at 10 µM | actives 9% (n = 200,000);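 note: promastigotes grown with compound for 44 hours at 28 °C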
PfGluPho conf – confirmation of Plasmodium falciparum G6PD inhibitors; shares compounds with PfGluPho inh; recombinant PfGluPho, NADPH-diaphorase-resazurin fluorescence; inhibition, % at 20 µM; actives 34% (n = 2,400); AID 504753;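 active = inhibition of at least 50% at 20 µM in any single replicate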;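 note: 0% = DMSO with substrate and 100% = DMSO lacking glucose-6-phosphate substrate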
Diaph ctr 10uM – inhibits diaphorase or oxidizes, flagging false PfG6PD hits. shares compounds with PfGluPho inh. diaphorase-coupled resazurin reduction, fluorescence, NADPH 10 uM. inhibition, % at 20 µM. actives 39% (n = 820). AID 504862;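 active = average inhibition reaching 50% or more with the compound at 20 µM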;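 note: resorufin red fluorescence formed as diaphorase reduces resazurin using NADPH; 0% = DMSO with enzyme and 100% = DMSO without enzyme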
Diaphorase 30uM – inhibits diaphorase or oxidizes, flagging false PfG6PD hits | shares compounds with PfGluPho inh | actives 29% (n = 820) | AID 504863 | Diaphorase/resazurin coupled assay, resorufin fluorescence, 30 uM NADPH | inhibition, % at 20 µM;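 active = inhibition averaging 50% or more, tested at 20 µM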;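 note: 0% = DMSO with enzyme and 100% = DMSO wells lacking diaphorase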
The depositor's hits bear a star; ! = not confirmed by another sample. The entries come from a sample that favours hits as a whole. Cut-off read from the data, not from the text of the source, unless noted: active = inhibition above about 50%; inactive = the rest.

For COc1ccc(C(=O)Nc2nnc(S(=O)(=O)N3CCOCC3)s2)cc1 the results were PfGluPho inh 78*, PfGluPho conf 51*, Diaph ctr 10uM 39 and Diaphorase 30uM 32.
Screening CC(C)CNC(=O)c1cccc(NC(=O)CCc2ccccc2)c1 returned PfGluPho inh 2, Diaph inh CS 19, Diaphorase act 0.8, G6PDH CS 25, Redox H2O2 prof -1 and Lmaj promast -3.
Screening Cc1cc(OC(C)C(=O)NC2CCN(Cc3ccccc3)CC2)c2c(C)cc(=O)oc2c1 (stereo not given) returned PfGluPho inh -9.
Fc1ccc(-c2nc3ccc(Br)cn3c2Cc2ccccc2)cc1 was read as PfGluPho inh 67* and PfGluPho conf -12.
For COc1cc(/C=C2\SC(=S)N(CCC(=O)N3CCCCC3)C2=O)cc(OC)c1OC the results were PfGluPho inh 10.
`O=c1c2ccccc2sn1-c1ccc(S(=O)(=O)N2CCCC2)cc1` gave PfGluPho inh 111*, Diaph inh CS -10, Diaphorase act 1.1, G6PDH CS 5, Redox H2O2 prof 0, Lmaj promast -9, PfGluPho conf 105*, Diaph ctr 10uM -9 and Diaphorase 30uM -5.
`Nc1c(Cl)cc(C(=O)NC2CC2)cc1Cl` gave PfGluPho inh -16.
For Cc1oc2cc3c(C(=O)N4CCN(c5ccccc5)CC4)c(C)oc3cc2c1C(=O)N1CCN(c2ccccc2)CC1 the results were Redox H2O2 prof 0 and Lmaj promast -4.
Screening CCSc1nnc(NC(=O)c2ccc3ccccc3n2)s1 returned PfGluPho inh 71*, Diaph inh CS 14, Diaphorase act 0.9, G6PDH CS 6, Redox H2O2 prof 0, Lmaj promast 18 and PfGluPho conf 43.
Screening COc1ccc(CNC(=O)Cc2cn(C)c3ccccc23)c(OC)c1 returned PfGluPho inh 79*, PfGluPho conf 55*, Diaph ctr 10uM 49 and Diaphorase 30uM 52*.
`COc1cc(CNCCc2ccc(S(N)(=O)=O)cc2)ccc1OCC(=O)NC1CCCCC1` gave PfGluPho inh -3, Diaph inh CS 6, Diaphorase act 0.9, G6PDH CS 4, Redox H2O2 prof 2 and Lmaj promast -3.
Screening Cn1c(Cc2cccs2)nnc1SCC(=O)Nc1ccc(F)cc1F returned PfGluPho inh 9.
Screening COC(=O)NNC(=O)c1ccccc1C returned PfGluPho inh -4, Diaph inh CS 17, Diaphorase act 0.8, G6PDH CS 11, Redox H2O2 prof 0 and Lmaj promast 10.
For CC(=O)N1CCc2c(sc(NC(=O)c3ccc([N+](=O)[O-])o3)c2C#N)C1 the results were PfGluPho inh 60*, Diaph inh CS 26, Diaphorase act 0.7, G6PDH CS 1, Redox H2O2 prof 0, Lmaj promast 98* and PfGluPho conf 13.
For O=C(CSc1nnc(Cc2ccccc2)c(=O)[nH]1)Nc1ccccc1 the results were PfGluPho inh -28.
Screening CCC(C)N(CCNC(=O)c1ccc2c(c1)NC(=O)c1ccccc1S2)C1CCCCC1 (stereo not given) returned PfGluPho inh 76*, PfGluPho conf 93*, Diaph ctr 10uM -8 and Diaphorase 30uM -13.
`c1ccc2[nH]c(N3CCOCC3)nc2c1` gave PfGluPho inh -18, Diaph inh CS 7, Diaphorase act 0.9, G6PDH CS 0, Redox H2O2 prof -1 and Lmaj promast -4.
Screening O=C(O)c1ccc(-n2c(-c3cc(-c4ccco4)[nH]n3)n[nH]c2=S)cc1 returned PfGluPho inh 59*, Diaph inh CS 38, Diaphorase act 0.6, G6PDH CS 4, Redox H2O2 prof 4, Lmaj promast -7, PfGluPho conf 56*, Diaph ctr 10uM -3 and Diaphorase 30uM -1.
`O=C(NC1CCN(C(=O)C2CCCCC2)CC1)c1ccccc1` gave PfGluPho inh -12.
Screening Cc1cc(C)c(NC(=O)CSc2nnc(CNC(=O)c3ccco3)o2)c(C)c1 returned PfGluPho inh -16.
S=c1cnc2ccccc2[nH]1 was read as PfGluPho inh 64*, Diaph inh CS 9, Diaphorase act 0.9, G6PDH CS 10, Redox H2O2 prof 0, Lmaj promast 7 and PfGluPho conf 4.
Cc1ccsc1C(=O)OCC(=O)N1C(C)CCCC1C (stereo not given) was read as PfGluPho inh 0.
`CC(=O)Nc1ccc(S(=O)(=O)NCCC(=O)OCC(=O)N2CCN(C(=O)c3ccco3)CC2)cc1` gave PfGluPho inh 1.
Screening c1ccc(-n2ncc3c(NC4CCCCCC4)ncnc32)cc1 returned PfGluPho inh 96* and PfGluPho conf 21.
O=C1C2CC=C(Cl)CC2C(=O)N1CCC[n+]1cccc2ccccc21 (stereo not given) was read as PfGluPho inh 4, Diaph inh CS 16, Diaphorase act 0.8, G6PDH CS -1, Redox H2O2 prof 0 and Lmaj promast -5.
`N#CC1=C2SCN(Cc3ccco3)CN2C(=O)CC1c1ccccc1F` (stereo not given) gave PfGluPho inh 67*, Diaph inh CS 46, Diaphorase act 0.5, G6PDH CS 30, Redox H2O2 prof 0, Lmaj promast -3 and PfGluPho conf 30.
Screening Cc1no[n+]([O-])c1COc1cccc(/C=N/Nc2nncn2N)c1 returned PfGluPho inh 100*, PfGluPho conf 55*, Diaph ctr 10uM 41 and Diaphorase 30uM 27.
Screening O=C(N=C1SC2CS(=O)(=O)CC2N1Cc1ccc(Cl)cc1)C1CC1 (stereo not given) returned PfGluPho inh -3.
Screening CN(C(=O)c1cnc(N2CCN(c3ncccn3)CC2)c2ccccc12)c1ccc(Cl)cc1 returned PfGluPho inh 98*, Diaph inh CS 17, Diaphorase act 0.8, G6PDH CS 6, Redox H2O2 prof 2, Lmaj promast 30 and PfGluPho conf 35.
O=C1C(c2cc(=O)c3ccccc3[nH]2)=C(O)c2ccccc21 was read as PfGluPho inh 83*, Diaph inh CS 41, Diaphorase act 0.6, G6PDH CS 12, Redox H2O2 prof 0, Lmaj promast 42, PfGluPho conf 65*, Diaph ctr 10uM 50* and Diaphorase 30uM 45.
For CC1=C(C)C(=O)C(CCCCC#CCCCC#CCO)=C(C)C1=O the results were PfGluPho inh 89*, Diaph inh CS 44, Diaphorase act 0.6, G6PDH CS 57*, Redox H2O2 prof 7, Lmaj promast -1 and PfGluPho conf 31.
CCc1ccccc1N(C(=O)c1snc(C(N)=O)c1N)C(C(=O)NCC1CCCO1)c1c[nH]c2ccccc12 (stereo not given) was read as PfGluPho inh 1.
